# Data from ChEMBL document CHEMBL1177718, “Phosphoramidate ProTides of 2'-C-methylguanosine as highly potent inhibitors of hepatitis C virus. Study of their in vitro and in vivo properties” (J Med Chem, 2010).
# pEC50: −log10 of the molar value.
# What was measured:
# [1] = species on record: Homo sapiens; test: Metabolic stability in human plasma assessed as compound remaining at 1 ug/ml after 30 mins
# [2] = Selectivity index, […] for human HEK293 cells
# [3] = Cmax in ICR mouse plasma at 50 mg/kg, po by LC-MS/MS analysis; format: ADME, organism-based; set-up: dose 50 mg/kg, route oral
# [4] = tested on: Liver; test: AUC (0 to 6 hrs) in ICR mouse liver at 50 mg/kg, po by LC-MS/MS analysis; format: ADME, organism-based; set-up: time < 6 hr, dose 50 mg/kg, route oral; conditions: in vivo
# [5] = species on record: Homo sapiens; test: Metabolic stability in human plasma assessed as compound remaining at 1 ug/ml after 4 hrs
# [6] = Cytotoxicity against human CEM cells after 72 hrs by celltiter-glo assay; format: cell-based, CCRF-CEM
# How it was run: (§1)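 Cells kept in log phase of growth throughout the cytotoxicity experiments.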
# [7] = Selectivity index, […] for human MT4 cells
# [8] = Selectivity index, […] for human HuH7 cells; set-up: species or system Huh-7
# [9] = Cytotoxicity against human HEL cells after 72 hrs by celltiter-glo assay; format: cell-based
# How it was run: as §1
# [10] = Metabolic stability in rat plasma assessed as compound remaining at 1 ug/ml after 30 mins; format: ADME, cell-free; conditions: read-out: Stability
# How it was run: (§2)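 Duplicate incubations; compound at final 1 μg/mL in plasma preincubated and kept at […]; samples taken at 30 or 240 min, quenched with ice-cold acetonitrile, centrifuged, supernatant diluted with water; parent quantified by LC-MS/MS (Polar-RP column, formic acid water/acetonitrile gradient, positive ion mode); % remaining reported.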
# [11] = tested on: Plasma; test: Dose normalized AUC in ICR mouse plasma at 50 mg/kg, po by LC-MS/MS analysis; format: ADME, organism-based; set-up: dose 50 mg/kg, route oral; conditions: in vivo
# [12] = Metabolic stability in dog plasma assessed as compound remaining at 1 ug/ml after 30 mins; format: ADME, cell-free, Canis lupus familiaris; conditions: read-out: Stability
# How it was run: as §2
# [13] = tested on: Liver; test: AUC (0 to 24 hrs) in ICR mouse liver at 50 mg/kg, po by LC-MS/MS analysis; format: ADME, organism-based; set-up: time < 24 hr, dose 50 mg/kg, route oral; conditions: in vivo
# [14] = Cytotoxicity against human HEK293 cells after 72 hrs by celltiter-glo assay; format: cell-based
# How it was run: as §1
# [15] = tested on: Liver; test: Dose normalized AUC in ICR mouse liver at 50 mg/kg, po by LC-MS/MS analysis; format: ADME, organism-based; set-up: dose 50 mg/kg, route oral; conditions: in vivo
# [16] = Cytotoxicity against human HepG2 cells after 72 hrs by celltiter-glo assay; format: cell-based
# How it was run: as §1
# [17] = Metabolic stability in rat plasma assessed as compound remaining at 1 ug/ml after 4 hrs; format: ADME, cell-free; conditions: read-out: Stability
# How it was run: as §2
# [18] = Selectivity index, […] for human Caco-2 cells
# [19] = Selectivity index, […] for rat IEC-6 cells
# [20] = Metabolic stability in cynomolgus monkey plasma assessed as compound remaining at 1 ug/ml after 4 hrs; format: ADME, cell-free, Macaca fascicularis; conditions: read-out: Stability
# How it was run: as §2
# [21] = Cytotoxicity against human MT4 cells after 72 hrs by celltiter-glo assay; format: cell-based
# How it was run: as §1
# [22] = Cytotoxicity against rat IEC6 cells after 72 hrs by celltiter-glo assay; format: cell-based
# How it was run: as §1
# [23] = Cytotoxicity against human HuH7 cells after 72 hrs by celltiter-glo assay; format: cell-based, Huh-7
# How it was run: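 Replicon 1b Huh7 cells seeded 2 × 10⁴/well; after 24 h, 11 serial 2× dilutions from 100 μM (three repeats each) with no-compound control; 72 h at 37 °C, CO₂, log-phase growth; viability by CellTiter-Glo luminescence; CC₅₀ = concentration giving 50% signal.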
# [24] = Selectivity index, […] for human HepG2 cells
# [25] = Metabolic stability in cynomolgus monkey plasma assessed as compound remaining at 1 ug/ml after 30 mins; format: ADME, cell-free, Macaca fascicularis; conditions: read-out: Stability
# How it was run: as §2
# [26] = Selectivity index, […] for human HEL cells
# [27] = Metabolic stability in mouse plasma assessed as compound remaining at 1 ug/ml after 30 mins; format: ADME, cell-free; conditions: read-out: Stability
# [28] = tested on: Hepatitis C virus; test: Antiviral activity against HCV1b infected in human HuH7 cells assessed as inhibition of viral replication after 48 hrs by luciferase reporter gene assay; format: functional, organism-based, Hepacivirus hominis; conditions: genotype 1b, Huh-7, 48 h
# How it was run: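 Huh7 cells carrying genotype 1b bicistronic subgenomic replicon, seeded 2 × 10⁴/well without G-418; compounds added 18-24 h later, 48 h exposure; 3× or 4× serial dilutions over 0.0001-10 μM in triplicate/quadruplicate; Renilla luciferase read-out versus untreated cells; EC₅₀ by four-parameter sigmoidal nonlinear regression; at least three independent assays.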
# [29] = Cytotoxicity against human Caco-2 cells after 72 hrs by celltiter-glo assay; format: cell-based
# How it was run: as §1
# [30] = Selectivity index, […] for human CEM cells; set-up: species or system CCRF-CEM
# [31] = Metabolic stability in mouse plasma assessed as compound remaining at 1 ug/ml after 4 hrs; format: ADME, cell-free; conditions: read-out: Stability
# [32] = Metabolic stability in dog plasma assessed as compound remaining at 1 ug/ml after 4 hrs; format: ADME, cell-free, Canis lupus familiaris; conditions: read-out: Stability
# How it was run: as §2
# [33] = Metabolic stability in human intestine S9 fraction assessed as compound remaining at 10 uM after 30 mins by HPLC analysis in absence of NADP; format: ADME, tissue-based; conditions: read-out: Stability
# [34] = Metabolic stability in dog intestine S9 fraction assessed as compound remaining at 10 uM after 30 mins by HPLC analysis in presence of NADP; format: ADME, tissue-based, Canis lupus familiaris; conditions: read-out: Stability
# [35] = Metabolic stability in human intestine S9 fraction assessed as compound remaining at 10 uM after 30 mins by HPLC analysis in presence of NADP; format: ADME, tissue-based; conditions: read-out: Stability
# [36] = Metabolic stability in dog liver S9 fraction assessed as compound remaining at 10 uM after 30 mins by HPLC analysis in presence of NADP; format: ADME, subcellular, Canis lupus familiaris; conditions: read-out: Stability
# [37] = Metabolic stability in human liver S9 fraction assessed as compound remaining at 10 uM after 30 mins by HPLC analysis in absence of NADP; format: ADME, subcellular; conditions: read-out: Stability
# [38] = Metabolic stability in human liver S9 fraction assessed as compound remaining at 10 uM after 30 mins by HPLC analysis in presence of NADP; format: ADME, subcellular; conditions: read-out: Stability
# [39] = Metabolic stability in dog intestine S9 fraction assessed as compound remaining at 10 uM after 30 mins by HPLC analysis in absence of NADP; format: ADME, tissue-based, Canis lupus familiaris; conditions: read-out: Stability
# [40] = Metabolic stability in dog liver S9 fraction assessed as compound remaining at 10 uM after 30 mins by HPLC analysis in absence of NADP; format: ADME, subcellular, Canis lupus familiaris; conditions: read-out: Stability
# [41] = Oral bioavailability in ICR mouse at 50 mg/kg; format: ADME, organism-based; conditions: in vivo
# [42] = Oral bioavailability in cynomolgus monkey at 50 mg/kg; format: ADME, organism-based, Macaca fascicularis; conditions: in vivo
# [43] = Metabolic stability in rat liver S9 fraction assessed as compound remaining at 10 uM after 30 mins by HPLC analysis in absence of NADP; format: ADME, subcellular; conditions: read-out: Stability
# [44] = Metabolic stability in cynomolgus monkey liver S9 fraction assessed as compound remaining at 10 uM after 30 mins by HPLC analysis in presence of NADP; format: ADME, subcellular, Macaca fascicularis; conditions: read-out: Stability
# [45] = Metabolic stability in cynomolgus monkey intestine S9 fraction assessed as compound remaining at 10 uM after 30 mins by HPLC analysis in absence of NADP; format: ADME, tissue-based, Macaca fascicularis; conditions: read-out: Stability
# [46] = Metabolic stability in cynomolgus monkey liver S9 fraction assessed as compound remaining at 10 uM after 30 mins by HPLC analysis in absence of NADP; format: ADME, subcellular, Macaca fascicularis; conditions: read-out: Stability
# [47] = Metabolic stability in rat liver S9 fraction assessed as compound remaining at 10 uM after 30 mins by HPLC analysis in presence of NADP; format: ADME, subcellular; conditions: read-out: Stability
# [48] = Metabolic stability in rat intestine S9 fraction assessed as compound remaining at 10 uM after 30 mins by HPLC analysis in absence of NADP; format: ADME, tissue-based; conditions: read-out: Stability
# [49] = Metabolic stability in rat intestine S9 fraction assessed as compound remaining at 10 uM after 30 mins by HPLC analysis in presence of NADP; format: ADME, tissue-based; conditions: read-out: Stability
# [50] = Metabolic stability in cynomolgus monkey intestine S9 fraction assessed as compound remaining at 10 uM after 30 mins by HPLC analysis in presence of NADP; format: ADME, tissue-based, Macaca fascicularis; conditions: read-out: Stability
Structure (SMILES),"remaining at 0.5 h, 1 ug/ml [1]",Cmax [3],AUC [4],"remaining at 0.5 h, 1 ug/ml [10]",AUC [11],"remaining at 0.5 h, 1 ug/ml [12]",AUC [13],AUC [15],CC50 at 72 h [23],"remaining at 0.5 h, 1 ug/ml [25]","remaining at 0.5 h, 1 ug/ml [27]",pEC50 [28],"remaining at 0.5 h, 10 µM [33]","remaining at 0.5 h, 10 µM [35]","remaining at 0.5 h, 10 µM [37]","remaining at 0.5 h, 10 µM [38]",other results
C[C@H](NP(=O)(OC[C@H]1O[C@@H](n2cnc3c(=O)[nH]c(N)nc32)[C@](C)(O)[C@@H]1O)Oc1cccc2ccccc12)C(=O)O[C@@H](C)c1ccccc1 (stereo partly specified),100%,1380 ng/mL,2596 ng·h/g,0.8%,85 ng·h/mL,97%,5390 ng·h/g,108 ng·h/g,> 100 µM,100%,3.1%,7.10,,,,,"Selectivity Index [2]: >=1000; remaining at 4 h, 1 ug/ml [5]: 99%; CC50 at 72 h [6]: 82 µM; Selectivity Index [7]: >=1000; Selectivity Index [8]: >=1000; CC50 at 72 h [9]: > 100 µM; CC50 at 72 h [14]: > 100 µM; CC50 at 72 h [16]: > 100 µM; remaining at 4 h, 1 ug/ml [17]: 0%; Selectivity Index [18]: >=1000; Selectivity Index [19]: >=1000; remaining at 4 h, 1 ug/ml [20]: 100%; CC50 at 72 h [21]: 87 µM; CC50 at 72 h [22]: > 100 µM; Selectivity Index [24]: >=1000; Selectivity Index [26]: >=1000; CC50 at 72 h [29]: > 100 µM; Selectivity Index [30]: >=1000; remaining at 4 h, 1 ug/ml [31]: 0%; remaining at 4 h, 1 ug/ml [32]: 92%"
C[C@@]1(O)[C@H](O)[C@@H](COP(=O)(N[C@@H](Cc2ccccc2)C(=O)OCc2ccccc2)Oc2cccc3ccccc23)O[C@H]1n1cnc2c(=O)[nH]c(N)nc21 (stereo partly specified),,,,,,,,,> 100 µM,,1%,5.92,5%,0%,20%,0%,"remaining at 0.5 h, 10 µM [34]: 0%; remaining at 0.5 h, 10 µM [36]: 4%; remaining at 0.5 h, 10 µM [39]: 0%; remaining at 0.5 h, 10 µM [40]: 15%"
C[C@@]1(O)[C@H](O)[C@@H](CO)O[C@H]1n1cnc2c(=O)[nH]c(N)nc21 [2'-B-METHYL-GUANOSINE],,5200 ng/mL,16510 ng·h/g,,411 ng·h/mL,,36868 ng·h/g,737 ng·h/g,> 100 µM,,,5.46,,,,,bioavailability [41]: 85%; bioavailability [42]: 10%
C[C@H](NP(=O)(OC[C@H]1O[C@@H](n2cnc3c(=O)[nH]c(N)nc32)[C@](C)(O)[C@@H]1O)Oc1cccc2ccccc12)C(=O)OCc1ccccc1 (stereo partly specified),58%,,,1.3%,,67%,,,> 100 µM,54%,1.1%,7.21,49%,0%,41%,27%,"remaining at 0.5 h, 10 µM [43]: 0%; remaining at 0.5 h, 10 µM [44]: 0%; remaining at 0.5 h, 10 µM [45]: 30%; remaining at 0.5 h, 10 µM [46]: 32%; remaining at 0.5 h, 10 µM [47]: 0%; remaining at 0.5 h, 10 µM [48]: 46%; remaining at 0.5 h, 10 µM [49]: 30%; remaining at 0.5 h, 10 µM [50]: 0%"
